In ChEMBL document CHEMBL5038593, “Rational Design and Synthesis of Novel Dual PROTACs for Simultaneous Degradation of EGFR and PARP” (J Med Chem, 2021) one finds Activity, Kd and IC50 data, which are given here for 8 compounds.

Active and inactive are the calls of the source. The rule behind the calls is not given here.

In general, Kd refers to the equilibrium constant for the complex coming apart. Broadly, the IC50 is the concentration that gives 50% inhibition. The low end stands for greater potency, the high end for weaker potency.

In experiment [1] the target is T1, Protein cereblon/Poly [ADP-ribose] polymerase 1 (Homo sapiens) (UniProt P09874+Q96SW2). Kind of experiment: Protac activity at CRBN/PARP-1 in human SW1990 cells assessed as induction of PARP-1 degradation at 1 to 50 uM incubated for 24 hrs by Western blot analysis. Conditions: dose 1-50 µM. It counts as cell-based. The method, boiled down: (§1)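 SW1990 cells grown in high-glucose DMEM (25 mM glucose) with 10% FBS, 5% CO₂, 37 °C. Seeded and left 24 h, then exposed to DMSO or compound. Cells washed in PBS, lysed in RIPA, and cleared at 13 000 rpm for 15 min. Protein measured by BCA. 20−40 μg run on 10% SDS-PAGE, moved to PVDF, blocked 1 h in 5% milk or BSA, primary antibodies 1:1000 overnight at 4 °C, ECL detection.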
T1 sequence (P09874 2-1014 limits assumed): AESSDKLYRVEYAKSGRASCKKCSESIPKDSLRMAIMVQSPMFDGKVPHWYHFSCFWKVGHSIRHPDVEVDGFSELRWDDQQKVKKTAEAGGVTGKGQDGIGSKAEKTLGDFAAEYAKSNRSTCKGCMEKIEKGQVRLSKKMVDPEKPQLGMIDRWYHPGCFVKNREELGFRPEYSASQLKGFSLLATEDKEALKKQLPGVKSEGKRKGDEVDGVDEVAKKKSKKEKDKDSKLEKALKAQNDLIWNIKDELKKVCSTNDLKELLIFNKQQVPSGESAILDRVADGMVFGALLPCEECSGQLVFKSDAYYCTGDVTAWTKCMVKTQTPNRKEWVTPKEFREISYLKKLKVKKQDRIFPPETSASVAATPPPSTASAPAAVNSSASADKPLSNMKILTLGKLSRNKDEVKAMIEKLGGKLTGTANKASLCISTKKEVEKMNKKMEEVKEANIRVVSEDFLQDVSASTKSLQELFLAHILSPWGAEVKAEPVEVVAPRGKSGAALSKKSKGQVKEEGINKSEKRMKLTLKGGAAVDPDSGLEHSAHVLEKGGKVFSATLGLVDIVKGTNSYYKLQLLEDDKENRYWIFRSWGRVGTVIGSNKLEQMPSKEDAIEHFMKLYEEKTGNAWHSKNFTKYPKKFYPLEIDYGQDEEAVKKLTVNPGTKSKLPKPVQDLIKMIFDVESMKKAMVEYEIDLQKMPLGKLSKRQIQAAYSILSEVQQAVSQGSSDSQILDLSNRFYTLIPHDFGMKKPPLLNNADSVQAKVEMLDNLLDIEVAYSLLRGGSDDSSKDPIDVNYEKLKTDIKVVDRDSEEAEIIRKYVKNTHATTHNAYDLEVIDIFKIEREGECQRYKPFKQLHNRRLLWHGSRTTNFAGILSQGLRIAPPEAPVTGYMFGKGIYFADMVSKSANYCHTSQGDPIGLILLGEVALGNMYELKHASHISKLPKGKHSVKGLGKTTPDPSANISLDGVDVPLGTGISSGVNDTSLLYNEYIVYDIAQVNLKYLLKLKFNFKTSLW
T1 sequence (Q96SW2 whole entry partner): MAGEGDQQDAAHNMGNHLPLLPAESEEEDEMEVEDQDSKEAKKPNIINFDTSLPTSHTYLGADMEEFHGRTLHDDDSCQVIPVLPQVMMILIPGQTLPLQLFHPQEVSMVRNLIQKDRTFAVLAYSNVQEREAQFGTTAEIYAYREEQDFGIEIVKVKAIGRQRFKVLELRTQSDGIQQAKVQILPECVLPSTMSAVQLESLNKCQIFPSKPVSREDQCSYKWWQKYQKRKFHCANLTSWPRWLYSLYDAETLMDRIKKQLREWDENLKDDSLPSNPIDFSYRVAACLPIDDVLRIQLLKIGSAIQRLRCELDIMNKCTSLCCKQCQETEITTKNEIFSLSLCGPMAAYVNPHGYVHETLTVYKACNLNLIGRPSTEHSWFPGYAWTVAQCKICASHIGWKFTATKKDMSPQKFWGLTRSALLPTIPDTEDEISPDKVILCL
A general note: A western blot detects proteins with antibodies after separation by electrophoresis.

The target of experiment [2] is T2, Protein cereblon/Epidermal growth factor receptor (Homo sapiens) (UniProt P00533+Q96SW2). Kind of experiment: Protac activity at CRBN/EGFR in human SW1990 cells assessed as induction of EGFR degradation at 1 to 50 uM incubated for 24 hrs by Western blot analysis. It counts as cell-based. Conditions: dose 1-50 µM. The method, boiled down:
as §1

For experiment [3], the target named is T1, Protein cereblon/Poly [ADP-ribose] polymerase 1 (Homo sapiens). Kind of experiment: Protac activity at CRBN/PARP-1 in human SW1990 cells assessed as induction of PARP-1 degradation at 5 uM measured after 6 to 48 hrs by Western blot analysis. It counts as cell-based. Conditions: time 6-48 hrs, TDE = time-dependent effect. An outline of the steps: as §1

The target in experiment [4] is T2, Protein cereblon/Epidermal growth factor receptor (Homo sapiens). Kind of experiment: Protac activity at CRBN/EGFR in human SW1990 cells assessed as induction of EGFR degradation at 5 uM measured after 6 to 48 hrs by Western blot analysis. It counts as cell-based. Conditions: time 6-48 hrs, TDE = time-dependent effect. An outline of the steps:
as §1

Experiment [5] deals with Epidermal growth factor receptor (Homo sapiens, UniProt P00533). Kind of experiment: biochemical. It counts as cell-based.
Experiment [6] has as its target Poly [ADP-ribose] polymerase 1 (Homo sapiens, UniProt P09874). Kind of experiment: Binding affinity to human GST-tagged PARP-1 ART domain (788 to 1014 residues) expressed in Escherichia coli BL21 (DE3) assessed as dissociation constant incubated for 30 mins by microscale thermophoresis analysis.
The target of experiment [7] is T2, Protein cereblon/Epidermal growth factor receptor (Homo sapiens). As to the kind of experiment: Protac activity at CRBN/EGFR in human SW1990 cells assessed as decrease in EGFR expression level at 1 to 50 uM pretreated with proteasome inhibitor MG132 for 4 hr followed by incubation with compound for 24 hrs by Western blot analysis. It counts as cell-based. Conditions: dose 1-50 µM. The method, boiled down: as §1

The target of experiment [8] is T1, Protein cereblon/Poly [ADP-ribose] polymerase 1 (Homo sapiens). As to the kind of experiment: Protac activity at CRBN/PARP-1 in human SW1990 cells assessed as decrease of PARP-1 expression level at 1 to 50 uM pretreated with proteasome inhibitor MG132 for 4 hr followed by incubation with compound for 24 hrs by Western blot analysis. It counts as cell-based. Particulars: dose 1-50 µM. The method, boiled down: as §1

The subject of experiment [9] is NCI-H1299. Kind of experiment: cells. It counts as functional, cell-based. Conditions: Homo sapiens, NCI-H1299, 72 h.
For experiment [10], the target named is T3, von Hippel-Lindau disease tumor suppressor/Poly [ADP-ribose] polymerase 1 (Homo sapiens) (UniProt P09874+P40337). Kind of experiment: Protac activity at VHL/PARP-1 in human NCI-H1299 cells assessed as induction of PARP degradation at 0.47 uM incubated for 36 hrs by Western blot analysis relative to control.
T3 sequence (P09874 whole entry, looked up): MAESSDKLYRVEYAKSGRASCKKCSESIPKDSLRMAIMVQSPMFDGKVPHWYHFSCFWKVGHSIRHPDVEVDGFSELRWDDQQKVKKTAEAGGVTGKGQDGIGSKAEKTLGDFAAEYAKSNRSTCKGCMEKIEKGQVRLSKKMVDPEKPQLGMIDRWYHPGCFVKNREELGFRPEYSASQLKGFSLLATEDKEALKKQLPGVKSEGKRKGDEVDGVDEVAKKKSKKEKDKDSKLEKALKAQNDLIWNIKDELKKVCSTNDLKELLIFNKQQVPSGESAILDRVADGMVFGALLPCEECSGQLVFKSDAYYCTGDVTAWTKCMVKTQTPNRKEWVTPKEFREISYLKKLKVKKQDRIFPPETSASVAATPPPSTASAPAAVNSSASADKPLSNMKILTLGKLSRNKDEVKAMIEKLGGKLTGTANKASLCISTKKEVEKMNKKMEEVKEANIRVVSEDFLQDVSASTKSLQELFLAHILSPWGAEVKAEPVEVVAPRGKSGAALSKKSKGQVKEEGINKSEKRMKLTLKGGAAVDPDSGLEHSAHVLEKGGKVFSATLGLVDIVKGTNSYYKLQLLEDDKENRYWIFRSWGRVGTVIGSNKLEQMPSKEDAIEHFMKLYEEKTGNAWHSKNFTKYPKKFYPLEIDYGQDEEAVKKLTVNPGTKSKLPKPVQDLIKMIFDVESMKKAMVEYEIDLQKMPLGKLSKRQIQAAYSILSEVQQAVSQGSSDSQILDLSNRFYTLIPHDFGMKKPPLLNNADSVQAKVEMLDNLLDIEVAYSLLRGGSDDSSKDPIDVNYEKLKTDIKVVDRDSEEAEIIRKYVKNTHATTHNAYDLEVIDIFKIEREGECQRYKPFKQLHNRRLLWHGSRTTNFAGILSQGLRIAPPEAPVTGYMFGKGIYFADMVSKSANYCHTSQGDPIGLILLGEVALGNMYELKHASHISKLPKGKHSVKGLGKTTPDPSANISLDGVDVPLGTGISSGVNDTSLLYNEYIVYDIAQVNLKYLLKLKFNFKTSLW
T3 sequence (P40337 whole entry, looked up): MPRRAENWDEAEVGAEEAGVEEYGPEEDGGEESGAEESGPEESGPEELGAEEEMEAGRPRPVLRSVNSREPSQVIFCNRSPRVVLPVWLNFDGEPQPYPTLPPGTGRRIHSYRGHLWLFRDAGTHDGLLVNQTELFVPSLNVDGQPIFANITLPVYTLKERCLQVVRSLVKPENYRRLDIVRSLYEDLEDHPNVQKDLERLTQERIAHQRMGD
In experiment [11] the target is T4, von Hippel-Lindau disease tumor suppressor/Epidermal growth factor receptor (Homo sapiens) (UniProt P00533+P40337). Kind of experiment: Protac activity at VHL/EGFR in human NCI-H1299 cells assessed as decrease in EGFR degradation at up to 15 uM pretreated with proteasome inhibitor MG132 for 4 hr followed by incubation with compound for 6 hrs by Western blot analysis. It counts as cell-based. Particulars: dose microM <=15, time 6.0 hrs. The method, boiled down: (§2)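 NCI-H1299 cells grown in high-glucose DMEM with 10% FBS at 37 °C, 5% CO₂. Compound given after 24 h seeding. Lysis in RIPA, BCA protein assay, 20−40 μg on 10% SDS-PAGE, PVDF transfer, primary antibodies 1:1000 overnight at 4 °C, ECL. EGFR, p-EGFR and PARP probed.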
T4 sequence (P00533 25-1210 limits assumed): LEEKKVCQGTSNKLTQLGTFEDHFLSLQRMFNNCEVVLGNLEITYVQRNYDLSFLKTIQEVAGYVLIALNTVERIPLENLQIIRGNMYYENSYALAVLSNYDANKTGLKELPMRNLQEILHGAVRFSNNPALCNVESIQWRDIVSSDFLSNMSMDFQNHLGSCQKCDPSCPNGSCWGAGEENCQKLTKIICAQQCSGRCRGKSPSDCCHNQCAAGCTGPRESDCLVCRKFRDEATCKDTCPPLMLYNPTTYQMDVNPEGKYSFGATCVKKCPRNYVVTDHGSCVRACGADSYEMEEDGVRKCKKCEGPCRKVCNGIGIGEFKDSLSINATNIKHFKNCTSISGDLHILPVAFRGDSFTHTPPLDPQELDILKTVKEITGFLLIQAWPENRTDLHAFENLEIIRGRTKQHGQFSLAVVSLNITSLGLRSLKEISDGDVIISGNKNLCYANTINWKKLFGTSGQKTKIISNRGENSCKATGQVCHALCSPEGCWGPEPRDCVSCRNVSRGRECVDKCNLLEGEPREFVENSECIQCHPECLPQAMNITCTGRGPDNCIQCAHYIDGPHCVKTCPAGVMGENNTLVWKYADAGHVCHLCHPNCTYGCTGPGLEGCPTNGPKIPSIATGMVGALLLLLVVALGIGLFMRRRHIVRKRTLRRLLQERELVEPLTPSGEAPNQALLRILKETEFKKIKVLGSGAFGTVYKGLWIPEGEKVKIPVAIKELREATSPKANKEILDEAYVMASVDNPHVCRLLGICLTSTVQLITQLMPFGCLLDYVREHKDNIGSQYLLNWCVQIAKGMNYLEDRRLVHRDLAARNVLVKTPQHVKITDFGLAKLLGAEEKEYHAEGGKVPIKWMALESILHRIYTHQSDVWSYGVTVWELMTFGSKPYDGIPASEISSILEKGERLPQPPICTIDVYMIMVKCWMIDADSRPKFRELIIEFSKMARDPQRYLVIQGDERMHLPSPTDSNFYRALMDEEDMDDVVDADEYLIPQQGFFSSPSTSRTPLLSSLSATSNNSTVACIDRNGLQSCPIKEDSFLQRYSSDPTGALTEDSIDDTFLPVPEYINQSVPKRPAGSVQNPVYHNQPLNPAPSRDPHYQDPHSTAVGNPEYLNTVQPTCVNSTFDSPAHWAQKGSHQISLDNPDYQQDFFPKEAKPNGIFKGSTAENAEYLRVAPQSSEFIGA
T4 sequence (P40337 whole entry partner): as the sequence (P40337 whole entry, looked up) above

Experiment [12] deals with T4, von Hippel-Lindau disease tumor suppressor/Epidermal growth factor receptor (Homo sapiens). Kind of experiment: Protac activity at VHL/EGFR in human NCI-H1299 cells assessed as induction of EGFR degradation by measuring reduction in p-EGFR level at 15 uM incubated for 36 hrs by Western blot analysis. It counts as cell-based. The method, boiled down: as §2
In experiment [13] the target is T3, von Hippel-Lindau disease tumor suppressor/Poly [ADP-ribose] polymerase 1 (Homo sapiens). As to the kind of experiment: Protac activity at VHL/PARP-1 in human A-431 cells assessed as induction of PARP-1 degradation at 0.8 to 20 uM incubated for 36 hrs by Western blot analysis. Particulars: dose 0.8-20 µM. It counts as cell-based.
For experiment [14] the target is unchanged. Kind of experiment: Protac activity at VHL/PARP-1 in human NCI-H1299 cells assessed as induction of PARP degradation at 4 uM incubated for 6 hrs by Western blot analysis. It counts as cell-based. The method, boiled down:
as §2

The target of experiment [15] is T4, von Hippel-Lindau disease tumor suppressor/Epidermal growth factor receptor (Homo sapiens). As to the kind of experiment: Protac activity at VHL/EGFR in human NCI-H1299 cells assessed as induction of EGFR degradation at 4 uM incubated for 6 hrs by Western blot analysis. It counts as cell-based. The method, boiled down:
as §2

The target in experiment [16] is T3, von Hippel-Lindau disease tumor suppressor/Poly [ADP-ribose] polymerase 1 (Homo sapiens). Kind of experiment: Protac activity at VHL/PARP-1 in human NCI-H1299 cells assessed as decrease of PARP-1 degradation at up to 15 uM pretreated with proteasome inhibitor MG132 for 4 hr followed by incubation with compound for 6 hrs by Western blot analysis. It counts as cell-based. Conditions: dose microM <=15, time 6.0 hrs. The method, boiled down: as §2

Experiment [17] deals with T4, von Hippel-Lindau disease tumor suppressor/Epidermal growth factor receptor (Homo sapiens). As to the kind of experiment: Protac activity at VHL/EGFR in human A-431 cells assessed as induction of EGFR degradation at 0.8 to 20 uM incubated for 36 hrs by Western blot analysis. Conditions: dose 0.8-20 µM. It counts as cell-based.

Poly [ADP-ribose] polymerase 1, sequence (P09874 whole entry, the tested form may be a part): as the sequence (P09874 whole entry, looked up) above

`COc1cc2ncnc(Nc3ccc(F)c(Cl)c3)c2cc1OCCCC(=O)NC(COCc1cn(CCOCCNc2cccc3c2C(=O)N(C2CCC(=O)NC2=O)C3=O)nn1)C(=O)NCCCC(=O)N1CCN(C(=O)c2cc(Cc3n[nH]c(=O)c4ccccc34)ccc2F)CC1` (centres undefined): the outcome in experiment [1] and in experiment [2] was Active.

For the compound `COc1cc2ncnc(Nc3ccc(F)c(Cl)c3)c2cc1OCC(=O)NC(Cc1ccc(OCc2cn(CCOCCNc3cccc4c3C(=O)N(C3CCC(=O)NC3=O)C4=O)nn2)cc1)C(=O)N1CCN(C(=O)c2cc(Cc3n[nH]c(=O)c4ccccc34)ccc2F)CC1` (centres undefined), the outcome in experiment [1], in experiment [7], in experiment [2] and in experiment [8] was Active. The Activity entry in experiment [3] and in experiment [4] was “Tde” in each case. Also, the values for the dissociation constant Kd in experiment [5] and in experiment [6] were 2.74 µM and 7.89 µM, respectively.

Consider `O=C(c1cc(Cc2n[nH]c(=O)c3ccccc23)ccc1F)N1CCN(C(=O)C2CC2)CC1` [OLAPARIB], for which the half-maximal inhibitory concentration (IC50) in experiment [9] turned out to be 35.9 µM.

Take `COc1cc2ncnc(Nc3ccc(F)c(Cl)c3)c2cc1OCCCCCC(=O)NC(COCc1cn(CCCC(=O)N[C@H](C(=O)N2C[C@H](O)C[C@H]2C(=O)NCc2ccc(-c3scnc3C)cc2)C(C)(C)C)nn1)C(=O)NCCCCCC(=O)N1CCN(C(=O)c2cc(Cc3n[nH]c(=O)c4ccccc34)ccc2F)CC1` (some centres undefined): in experiment [10], the Activity came out at 50%. For the same compound, the outcome in [11], in experiment [12], in experiment [13], in experiment [14], in experiment [15] and in [16] was Active. Moreover, the outcome in [17] was Active. The compound also showed an IC50 in experiment [9] of 19.9 µM. The Kd in experiment [5] worked out at 5.47 µM; in experiment [6], 12.8 µM.

On to `COc1cc2ncnc(Nc3ccc(F)c(Cl)c3)c2cc1OCCCC(=O)NC(COCc1cn(CCOCCNc2cccc3c2C(=O)N(C2CCC(=O)NC2=O)C3=O)nn1)C(=O)N1CCN(C(=O)c2cc(Cc3n[nH]c(=O)c4ccccc34)ccc2F)CC1` (centres undefined), for which the outcome in experiment [1] and in experiment [2] was Active.

As for `COc1cc2ncnc(Nc3ccc(F)c(Cl)c3)c2cc1OCCCC(=O)NCc1cn(CCOCCNc2cccc3c2C(=O)N(C2CCC(=O)NC2=O)C3=O)nn1` (centres undefined), the outcome in experiment [2] was Active.

For the compound `COc1cc2ncnc(Nc3ccc(F)c(Cl)c3)c2cc1OCCCCCC(=O)NC(COCc1cn(CCOCCOCCNc2cccc3c2C(=O)N(C2CCC(=O)NC2=O)C3=O)nn1)C(=O)NCCCCCC(=O)N1CCN(C(=O)c2cc(Cc3n[nH]c(=O)c4ccccc34)ccc2F)CC1` (centres undefined), the outcome in [1] and in experiment [2] was Active.

Take `O=C1CCC(N2C(=O)c3cccc(NCCOCCn4cc(CCC(=O)N5CCN(C(=O)c6cc(Cc7n[nH]c(=O)c8ccccc78)ccc6F)CC5)nn4)c3C2=O)C(=O)N1` (centres undefined): the result in experiment [1] and in [2] was Active.
